Data: ChEMBL document CHEMBL4052814, “GNE-781, A Highly Advanced Potent and Selective Bromodomain Inhibitor of Cyclic Adenosine Monophosphate Response Element Binding Protein, Binding Protein (CBP)” (J Med Chem, 2017)
pEC50, pIC50: −log10 of the molar value. Active and inactive are the calls of the source. The rule behind the calls is not given here.

Columns and labels:
[1] = Cytotoxicity against induced-Treg cells differentiated from human PBMC derived naive CD4-positive T cells assessed as effect on cell viability at 0.001 to 2 uM measured after 4 days by […] dye-based flow cytometry; details: 96 h
Outline: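 Naïve CD4+ T cells from healthy-donor PBMC were differentiated to iTregs with anti-CD3, anti-CD28, rIL-2 (10 ng/ml) and rTGFβ in RPMI-1640 with 10% FCS. Compound was tested from 2 µM in 2-fold dilutions, with DMSO as control. Cells were harvested on day 4 and viability was scored by flow cytometry with a fixable viability dye.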

Mus musculus [2] = experiment: In vivo inhibition of CBP in human MOLM16 cells xenografted in C.B-17 SCID beige mouse assessed as suppression of MYC transcript levels at 3 mg/kg administered via oral gavage as bid for 21 days measured 2 to 8 hrs post last dose by real time-PCR method; type: functional, organism-based
Cytochrome P450 2C19 = Cytochrome P450 2C19 (Homo sapiens, UniProt P33261); experiment: Inhibition of CYP2C19 (unknown origin); type: ADME
[3] = Antitumor activity against human MOLM16 cells xenografted in C.B-17 SCID beige mouse assessed as tumor growth inhibition at 3 mg/kg administered via oral gavage as bid for 21 days relative to control; type: functional; details: read-out: TGI
Outline: (§1)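 Female C.B-17 SCID.bg mice received 5 million MOLM-16 cells s.c. in HBSS/Matrigel in the right flank. Dosing began at 130–300 mm3: oral gavage BID for 21 days in 0.5% methylcellulose, 0.2% Tween 80, n=10/group. Caliper volumes taken; %TGI computed from the area under the mixed-model spline-fitted curve per day versus vehicle.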

[4] = Antitumor activity against human MOLM16 cells xenografted in C.B-17 SCID beige mouse assessed as tumor growth inhibition at 10 mg/kg administered via oral gavage as bid for 21 days relative to control; type: functional; details: read-out: TGI; outline: as §1
Cytochrome P450 2C9 = Cytochrome P450 2C9 (Homo sapiens, UniProt P11712); experiment: Inhibition of CYP2C9 (unknown origin); type: ADME
Cytochrome P450 3A4 = Cytochrome P450 3A4 (Homo sapiens, UniProt P08684); experiment: Inhibition of CYP3A4 (unknown origin); type: ADME
[5] = Drug uptake in tumor of C.B-17 SCID beige mouse xenografted with human MOLM16 cells at 3 to 30 mg/kg administered via oral gavage […] measured 2 to 24 hrs post last dose by LC-MS/MS method; type: ADME, organism-based, Neoplasm; details: in vivo
Outline: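 In MOLM-16 xenograft mice given single oral doses of 3–30 mg/kg, plasma and tumor were sampled from 2 to 24 h. Tumor was homogenized in 4 volumes of water. Both matrices were extracted with acetonitrile with labetalol as internal standard and measured by LC-MS/MS. Levels were corrected for plasma protein and tissue binding to give unbound concentrations.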

Plasma = experiment: Drug uptake in plasma of C.B-17 SCID beige mouse xenografted with human MOLM16 cells at 3 to 30 mg/kg administered via oral gavage as bid for 21 days measured 2 to 24 hrs post last dose by LC-MS/MS method; type: ADME, organism-based; details: in vivo
Mus musculus [6] = experiment: In vivo inhibition of CBP in human MOLM16 cells xenografted in C.B-17 SCID beige mouse assessed as suppression of MYC transcript levels at 30 mg/kg administered via oral gavage […] measured 2 hrs post last dose by real time-PCR method relative to control; type: functional
Outline: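 MOLM-16 subcutaneous xenografts in SCID beige mice received single oral doses of 3–30 mg/kg (n=3/group). Tumors were taken at time points from 2 to 24 h. MYC transcript was measured in tumor RNA by one-step TaqMan qRT-PCR with ACTB as housekeeping gene. Results are given relative to vehicle-treated animals by the comparative Ct method.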

[7] = Antitumor activity against human MOLM16 cells xenografted in C.B-17 SCID beige mouse assessed as tumor growth inhibition at 30 mg/kg administered via oral gavage as bid for 21 days relative to control; type: functional; details: read-out: TGI; outline: as §1
Cytochrome P450 2D6 = Cytochrome P450 2D6 (Homo sapiens, UniProt P10635); experiment: Inhibition of CYP2D6 (unknown origin); type: ADME
Mus musculus [8] = experiment: In vivo inhibition of CBP in human MOLM16 cells xenografted in C.B-17 SCID beige mouse assessed as MYC transcript levels at 3 mg/kg administered via oral gavage as bid for 21 days measured 16 hrs post last dose by real time-PCR method; type: functional; parameters: scale not given: the % may be the effect or the level left
Mus musculus [9] = experiment: Toxicity in C.B-17 SCID beige mouse xenografted with human MOLM-16 cells assessed as decrease in body weight at 3 to 30 mg/kg administered via oral gavage as bid for 21 days measured during compound dosing; details: in vivo
CREB-binding protein [10] = target: T1, CREB-binding protein (Homo sapiens, UniProt Q92793); experiment: Inhibition of CBP in human MV-4-11 cells assessed as decrease in MYC expression incubated for 4 hrs measured by luminescence method; type: cell-based
[11] = target: Bromodomain-containing protein 4 (Homo sapiens, UniProt O60885); experiment: Displacement of biotinylated histone H3K14 peptide ligand from human recombinant His-tagged BRD4 bromodomain-2 measured after 10 mins by TR-FRET assay
CREB-binding protein [12] = target: T1, CREB-binding protein; experiment: Inhibition of Halo-tagged histone H3.3 binding to NanoLuc luciferase conjugated human CBP expressed in HEK293 cells after overnight incubation by BRET assay; type: cell-based
CREB-binding protein [13] = target: T1, CREB-binding protein; experiment: Displacement of biotinylated histone H3K14 peptide ligand from human recombinant His-tagged CBP measured after 10 mins by TR-FRET assay

T1 sequence (Q92793 whole entry): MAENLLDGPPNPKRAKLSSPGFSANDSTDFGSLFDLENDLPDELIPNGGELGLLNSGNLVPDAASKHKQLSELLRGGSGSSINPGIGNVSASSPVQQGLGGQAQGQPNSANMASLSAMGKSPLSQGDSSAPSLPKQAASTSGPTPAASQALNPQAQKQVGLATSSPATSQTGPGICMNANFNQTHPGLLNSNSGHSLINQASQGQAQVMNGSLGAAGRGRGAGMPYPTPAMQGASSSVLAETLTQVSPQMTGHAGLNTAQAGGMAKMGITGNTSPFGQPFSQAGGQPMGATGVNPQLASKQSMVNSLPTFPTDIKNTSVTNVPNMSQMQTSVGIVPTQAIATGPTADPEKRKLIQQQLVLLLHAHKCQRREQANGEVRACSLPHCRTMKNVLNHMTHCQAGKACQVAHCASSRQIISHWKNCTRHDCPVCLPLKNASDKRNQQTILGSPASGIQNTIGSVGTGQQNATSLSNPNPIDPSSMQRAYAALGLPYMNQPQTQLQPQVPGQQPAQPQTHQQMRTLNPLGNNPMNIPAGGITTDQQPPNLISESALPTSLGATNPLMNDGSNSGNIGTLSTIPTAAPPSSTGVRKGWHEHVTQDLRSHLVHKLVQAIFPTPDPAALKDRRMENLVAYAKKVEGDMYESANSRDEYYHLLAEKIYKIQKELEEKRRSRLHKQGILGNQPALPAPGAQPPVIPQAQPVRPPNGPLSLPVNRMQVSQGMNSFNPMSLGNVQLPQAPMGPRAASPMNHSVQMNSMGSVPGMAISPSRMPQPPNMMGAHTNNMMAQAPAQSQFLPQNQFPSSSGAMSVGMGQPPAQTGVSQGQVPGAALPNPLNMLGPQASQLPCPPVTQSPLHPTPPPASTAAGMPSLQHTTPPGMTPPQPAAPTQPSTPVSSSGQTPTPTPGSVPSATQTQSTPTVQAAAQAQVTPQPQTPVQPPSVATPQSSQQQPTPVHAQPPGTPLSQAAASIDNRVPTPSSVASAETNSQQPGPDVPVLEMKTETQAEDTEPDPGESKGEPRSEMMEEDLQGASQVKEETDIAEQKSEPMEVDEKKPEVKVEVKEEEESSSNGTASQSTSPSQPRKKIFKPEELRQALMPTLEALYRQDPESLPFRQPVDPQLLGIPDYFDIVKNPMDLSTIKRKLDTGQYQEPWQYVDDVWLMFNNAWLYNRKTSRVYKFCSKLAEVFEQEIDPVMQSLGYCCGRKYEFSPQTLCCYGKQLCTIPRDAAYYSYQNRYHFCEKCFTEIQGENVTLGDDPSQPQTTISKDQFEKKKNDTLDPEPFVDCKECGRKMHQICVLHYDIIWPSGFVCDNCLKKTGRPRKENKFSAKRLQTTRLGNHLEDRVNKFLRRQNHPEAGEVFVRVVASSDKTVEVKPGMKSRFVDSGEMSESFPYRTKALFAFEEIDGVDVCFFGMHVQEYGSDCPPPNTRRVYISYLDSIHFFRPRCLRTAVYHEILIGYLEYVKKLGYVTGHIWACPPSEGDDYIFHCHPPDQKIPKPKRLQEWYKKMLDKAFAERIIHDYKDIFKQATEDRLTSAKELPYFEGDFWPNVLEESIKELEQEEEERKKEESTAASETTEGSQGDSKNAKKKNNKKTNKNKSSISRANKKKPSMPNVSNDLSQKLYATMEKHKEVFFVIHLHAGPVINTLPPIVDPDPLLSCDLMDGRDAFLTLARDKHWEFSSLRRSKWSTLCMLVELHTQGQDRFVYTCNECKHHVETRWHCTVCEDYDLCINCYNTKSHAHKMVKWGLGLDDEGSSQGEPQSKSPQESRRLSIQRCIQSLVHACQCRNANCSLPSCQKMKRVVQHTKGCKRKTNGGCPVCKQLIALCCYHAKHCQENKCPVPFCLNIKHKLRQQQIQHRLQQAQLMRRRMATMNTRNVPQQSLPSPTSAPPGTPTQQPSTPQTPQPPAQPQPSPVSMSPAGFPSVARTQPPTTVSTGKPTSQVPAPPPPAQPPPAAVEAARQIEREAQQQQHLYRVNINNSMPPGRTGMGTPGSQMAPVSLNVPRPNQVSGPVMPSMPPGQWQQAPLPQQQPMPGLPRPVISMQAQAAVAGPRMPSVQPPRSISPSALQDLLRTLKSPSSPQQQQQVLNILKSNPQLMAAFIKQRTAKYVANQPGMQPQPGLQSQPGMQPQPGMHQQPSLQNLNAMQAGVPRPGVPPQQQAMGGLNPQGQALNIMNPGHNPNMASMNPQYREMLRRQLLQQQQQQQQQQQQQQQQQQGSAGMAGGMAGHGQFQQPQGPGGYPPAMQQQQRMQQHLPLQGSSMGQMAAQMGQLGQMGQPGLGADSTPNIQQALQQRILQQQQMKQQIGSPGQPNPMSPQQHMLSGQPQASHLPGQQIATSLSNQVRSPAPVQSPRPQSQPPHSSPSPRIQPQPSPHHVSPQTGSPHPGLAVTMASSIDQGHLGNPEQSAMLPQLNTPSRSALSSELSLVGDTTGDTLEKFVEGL
Sequence of Cytochrome P450 2D6 (P10635 whole entry): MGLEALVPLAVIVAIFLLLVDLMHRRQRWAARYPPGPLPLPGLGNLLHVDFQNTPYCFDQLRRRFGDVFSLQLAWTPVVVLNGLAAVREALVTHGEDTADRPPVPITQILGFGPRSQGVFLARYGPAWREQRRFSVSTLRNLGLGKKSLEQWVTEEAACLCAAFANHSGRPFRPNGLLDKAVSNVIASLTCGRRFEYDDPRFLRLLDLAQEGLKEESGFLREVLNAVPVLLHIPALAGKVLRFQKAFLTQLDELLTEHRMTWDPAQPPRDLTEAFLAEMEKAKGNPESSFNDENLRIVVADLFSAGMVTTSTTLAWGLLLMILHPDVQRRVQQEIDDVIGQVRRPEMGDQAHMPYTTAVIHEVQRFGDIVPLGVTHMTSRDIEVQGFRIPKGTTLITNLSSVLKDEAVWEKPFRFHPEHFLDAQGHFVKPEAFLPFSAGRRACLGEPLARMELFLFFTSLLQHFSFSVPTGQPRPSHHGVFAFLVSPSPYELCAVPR
Sequence of Cytochrome P450 2C9 (P11712 whole entry): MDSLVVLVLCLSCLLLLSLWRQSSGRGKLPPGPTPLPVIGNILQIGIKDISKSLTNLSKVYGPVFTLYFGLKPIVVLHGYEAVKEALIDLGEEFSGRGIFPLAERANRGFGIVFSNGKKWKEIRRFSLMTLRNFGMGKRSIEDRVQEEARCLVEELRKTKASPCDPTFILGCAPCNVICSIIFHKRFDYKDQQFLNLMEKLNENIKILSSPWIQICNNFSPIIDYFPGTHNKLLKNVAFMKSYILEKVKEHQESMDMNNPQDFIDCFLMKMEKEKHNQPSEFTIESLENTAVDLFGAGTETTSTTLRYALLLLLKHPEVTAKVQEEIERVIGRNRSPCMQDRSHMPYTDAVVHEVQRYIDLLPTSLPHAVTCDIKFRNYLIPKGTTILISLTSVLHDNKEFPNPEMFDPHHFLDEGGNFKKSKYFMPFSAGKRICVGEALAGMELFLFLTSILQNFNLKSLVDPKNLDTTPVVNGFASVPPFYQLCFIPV
Sequence of Cytochrome P450 3A4 (P08684 whole entry): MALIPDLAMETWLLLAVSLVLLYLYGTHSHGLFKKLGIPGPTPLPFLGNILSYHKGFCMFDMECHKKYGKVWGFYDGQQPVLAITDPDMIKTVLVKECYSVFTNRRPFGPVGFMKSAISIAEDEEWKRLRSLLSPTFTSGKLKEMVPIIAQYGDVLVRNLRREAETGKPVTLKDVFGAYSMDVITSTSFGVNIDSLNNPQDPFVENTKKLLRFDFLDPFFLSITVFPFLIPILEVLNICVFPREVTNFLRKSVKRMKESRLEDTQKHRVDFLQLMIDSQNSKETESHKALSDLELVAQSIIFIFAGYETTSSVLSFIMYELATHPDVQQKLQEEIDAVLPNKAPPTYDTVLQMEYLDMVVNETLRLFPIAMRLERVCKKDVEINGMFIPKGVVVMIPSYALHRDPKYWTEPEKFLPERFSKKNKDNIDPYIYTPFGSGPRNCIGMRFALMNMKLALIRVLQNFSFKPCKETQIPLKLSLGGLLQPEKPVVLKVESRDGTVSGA
Sequence of Cytochrome P450 2C19 (P33261 whole entry): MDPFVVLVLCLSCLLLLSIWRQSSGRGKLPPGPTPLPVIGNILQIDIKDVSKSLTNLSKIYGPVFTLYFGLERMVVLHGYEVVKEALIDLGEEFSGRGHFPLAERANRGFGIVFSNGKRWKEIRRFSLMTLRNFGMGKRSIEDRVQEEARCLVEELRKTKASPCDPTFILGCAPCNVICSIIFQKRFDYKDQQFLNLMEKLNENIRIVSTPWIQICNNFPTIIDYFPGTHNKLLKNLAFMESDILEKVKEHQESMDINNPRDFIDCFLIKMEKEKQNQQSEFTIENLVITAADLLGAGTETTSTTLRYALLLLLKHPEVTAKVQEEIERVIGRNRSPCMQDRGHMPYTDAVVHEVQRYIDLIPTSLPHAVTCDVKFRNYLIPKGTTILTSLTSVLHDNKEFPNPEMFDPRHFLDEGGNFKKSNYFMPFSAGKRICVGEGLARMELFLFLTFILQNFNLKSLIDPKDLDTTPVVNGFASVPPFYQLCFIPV

pIC50 (Cytochrome P450 2C19)	pIC50 (Cytochrome P450 2C9)	pIC50 (Cytochrome P450 3A4)	Drug uptake [5]	Drug uptake (Plasma)	pIC50 (Cytochrome P450 2D6)	pEC50 (CREB-binding protein [10])	pIC50 [11]	pIC50 (CREB-binding protein [12])	pIC50 (CREB-binding protein [13])	Structure (SMILES)	Activity [1]	inhibition (Mus musculus [2])	inhibition in vivo at 3 mg/kg [3] [%]	inhibition in vivo at 10 mg/kg [4] [%]	Imax (Mus musculus [6]) [%]	inhibition in vivo at 30 mg/kg [7] [%]	Activity (Mus musculus [8]) [%]	%max (Mus musculus [9]) [%]
< 5.00	< 5.00	< 5.00	Active	Active	< 5.00					CNC(=O)N1CCc2c(c(N3CCCc4cc(-c5cnn(C)c5)c(C(F)F)cc43)nn2C2CCOCC2)C1	Non-Toxic	Active	73	71	88	89	150	3.7
						7.85	< 4.70	7.92	8.96	CC(=O)N1CCc2c(c(N3CCCc4cc(-c5cnn(C)c5)c(C(F)F)cc43)nn2C2CCOCC2)C1								
